KCNQ1 block: human KCNQ1 channel inhibition; CHO-K1 KCNQ1, FluxOR thallium flux fluorescence; stronger effect = higher value; hit rate 1.3% among 310,000; B-score at 10 µM; P51787; AID 2642;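 active = compounds whose thallium flux B-score, printed positive for inhibition, exceeds three library SD while starting fluorescence stays within three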;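 note: channel opened by potassium depolarization with thallium stimulus after 20 min compound exposure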
hERG protect: shields human hERG channel from block by proarrhythmic agents | Q12809 | CHO-hERG, FluxOR thallium flux, dofetilide IC70 present | activation (rescue from dofetilide block), less the hit threshold, % at 10 µM | hit rate 0.51% among 310,000 | AID 1511;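 active = activation above the mean of controls blocked by dofetilide plus 5 SD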;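 note: thallium influx through hERG after potassium depolarization seen as dye fluorescence rise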
KCNK9 block: human KCNK9 channel inhibition | Q9NPC2 | hit rate 1.2% among 310,000 | AID 488922 | HEK293 KCNK9, FluxOR thallium flux fluorescence; stronger effect = lower value | B-score at 10 µM;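 active = ratio B-score over 3 SD below the library mean, with starting fluorescence within 5 SD of its mean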;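 note: negative B-score means less thallium flux so channel inhibition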
KCNK3 inh: human KCNK3 channel inhibition, primary screen; O14649; CHO-KCNK3 thallium flux, FluxOR fluorescence; stronger effect = lower value; hit rate 0.84% among 340,000; B-score at 10 µM;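 active = B-score under library mean minus 4 SD, starting fluorescence ratio at most library mean plus 5 SD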;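 note: more negative B-score means stronger inhibition of thallium flux through KCNK3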
KCNQ1 act: human KCNQ1 channel potentiation or activation. P51787. CHO-K1 KCNQ1, thallium flux FluxOR fluorescence; stronger effect = higher value. B-score at 10 µM. hit rate 0.35% among 310,000. AID 2648;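 active = fluorescence ratio B-score, a plate-corrected score, at least three library SD, with initial intensity B-score within 5 SD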
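Test system: CHO-K1 cells stably expressing KCNQ1 / Medium: assay buffer / Also added: depolarizing K+/Tl+ stimulus, K2SO4 and Tl2SO4 each 12.5 mM in 5x stock / Incubation: 90 min dye loading and 20 min compound exposure, both at room temperature / Signal: thallium influx via FluxOR fluorescence, kinetic imaging / Evaluation: B score of baseline-normalized fluorescence ratio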
Kir21 block: Kir2.1 (mouse) channel inhibition. P35561. HEK293-Kir2.1, FluxOR thallium flux fluorescence; stronger effect = lower value. B-score at 10 µM. hit rate 0.85% among 310,000;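 active = fluorescence ratio B-score at or below minus 3 SD of library scores, with starting-brightness B-score within 2 SD, cut at about -4.2 in these data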;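 note: channel flux triggered by added potassium and thallium sulfate stimulus; B-score of peak minus minimum fluorescence over baseline after thallium stimulus; more negative B-score means stronger Kir2.1 block with less thallium influx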
KCNQ1 inh valid: confirmation of human KCNQ1 potassium channel inhibitors. shares compounds with KCNQ1 block. KCNQ1 cell line, FluxOR thallium flux fluorescence. inhibition, % at 10 µM. hit rate 93% among 1,600. AID 588353;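 active = primary screen active, with duplicate mean exceeding buffer control mean plus 3 SD of buffer wells, cut at about 28% in these data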;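 note: 0% = buffer control ratio and 100% = XE991 inhibitor control ratio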
CHO Tl flux: KCNQ1 inhibitor counter-screen hit in parental CHO cells; shares compounds with KCNQ1 block; parental CHO-K1, FluxOR thallium flux fluorescence ratio; stronger effect = lower value; zero means no signal rise above baseline; fluorescence ratio (Tl flux) at 10 µM; hit rate 21% among 1,600;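 active = mean of duplicate thallium-flux fluorescence ratios in parental host cells more than 5 SD below the buffer control mean, cut at about 0.38 in these data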;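 note: ratio is peak minus minimum fluorescence divided by baseline fluorescence; actives read low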
KCNQ1 APC inh: confirmation of human KCNQ1 potassium channel inhibitors by electrophysiology. shares compounds with KCNQ1 block. KCNQ1-CHO cells, automated patch clamp current. calls only at 10 µM. hit rate 20% among 490. AID 624120;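 active = KCNQ1 current drop exceeding 3 SD of negative control wells, seen in both duplicate runs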;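 note: steady state current during a 2 s step from -80 to +40 mV; negative values mean current inhibition and positive values mean potentiation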
KCNQ2 inh: rat KCNQ2 inhibition in KCNQ1 inhibitor specificity screen; shares compounds with KCNQ1 block; KCNQ2 cells, FluxOR thallium flux fluorescence; inhibition, % at 10 µM; hit rate 71% among 1,600; AID 651746;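 active = mean percent inhibition of the KCNQ2 thallium signal more than 5 SD above the buffer-only control wells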;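 note: KCNQ2 expressed in CHO cells; 0% = buffer control wells and 100% = XE-991 inhibitor control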
KCNQ1 KCNE1 spec: KCNQ1 inhibitor that also blocks human KCNQ1/KCNE1 channel; inhibition, % at 10 µM; shares compounds with KCNQ1 block; AID 652147; hit rate 77% among 1,600; KCNQ1/KCNE1 cells, FluxOR thallium flux fluorescence;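 active = mean percent inhibition of duplicate wells above the buffer-only control mean plus 3 SD of those controls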;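 note: 0% = buffer only wells and 100% = XE-991 inhibitor control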
Active calls of the source: *; i = inactive; · = no result shown; + = active, no number. The list is not random: actives were taken first. Their share in the collection is about 3.8%.

SMILES | KCNQ1 block | hERG protect | KCNK9 block | KCNK3 inh | KCNQ1 act | Kir21 block | KCNQ1 inh valid | CHO Tl flux | KCNQ2 inh | KCNQ1 KCNE1 spec | others
O=C(Nc1cccc(Cl)c1Cl)c1cc(S(=O)(=O)NCCc2ccccc2)ccc1F | i | -2.9 | i | i | i | -2.09 | · | · | · | ·
O=C(Nc1cccc(S(=O)(=O)N2CCCCC2)c1)c1ccc(N2CCCC2=O)cc1 | · | · | · | i | · | · | · | · | · | ·
COc1ccc(NC(=O)COc2cccc3c2OC(C)(C)C3)cc1OC | · | · | · | i | · | · | · | · | · | ·
Cc1ccc(NC(=O)C2CCN(S(=O)(=O)c3ccc4c(c3)NC(=O)C(C)S4)CC2)cc1Cl (configuration not stated) | 17* | -13.2 | i | i | i | 0.93 | 126.0* | 0.407 | 91.7%* | 107.0%* | KCNQ1 APC inh=i
Cc1cc(OCCn2ccnc2)ccc1C(C)C | 6* | -9.9 | i | i | i | -0.05 | 0.0 | 0.507 | 64.3%* | 42.5%*
O=C(O)COc1ccccc1/C=N/NC(=O)CNC(=O)c1ccco1 | i | -8.3 | i | i | i | -1.29 | · | · | · | ·
Fc1ccccc1CN1CCCN(C(=S)Nc2cccc(Cl)c2)C1 | 7* | -7.9 | i | i | i | -0.01 | 47.0* | 0.479 | 72.7%* | i
CCCc1cc(C(=O)Nc2ccc(C(=O)c3ccc(F)cc3)cc2)n(C)n1 | 6* | -3.4 | i | -12.1* | i | 1.03 | + | 0.39 | 137.3%* | +
Cc1cc(C)cc(NC(=O)C2CCN(S(=O)(=O)c3ccc4c(c3)NC(=O)C(C)S4)CC2)c1 (configuration not stated) | 7* | -10.8 | i | i | i | -0.81 | 116.0* | 0.496 | 97.7%* | 131.0%* | KCNQ1 APC inh=i
CC(C)Oc1ccc(CNC(=S)Nc2ccccc2)cc1Cl | 7* | -7.0 | i | i | i | -0.46 | 50.5* | 0.553 | 59.3%* | 75.0%*
O=C(Nc1ccc(S(=O)(=O)Nc2ncccn2)cc1)C1=NN(c2ccccc2)C(=O)CC1 | i | -7.2 | i | i | i | 1.31 | · | · | · | ·
Cc1cc(C)c(CSc2ncc(-c3ccc([N+](=O)[O-])cc3)[nH]2)c(C)c1 | 16* | -8.9 | i | i | i | 1.7 | 140.0* | 0.426 | 92.7%* | 184.5%* | KCNQ1 APC inh=i
O=c1[nH][nH]c(-c2ccccc2O)c1C(C[N+](=O)[O-])c1ccc(Br)cc1 (configuration not stated) | i | -13.5 | i | i | i | -2.94 | · | · | · | ·
O=C(CSc1nnc(NC(=O)C2CC2)s1)NCc1ccccc1 | i | -5.1 | i | i | i | -0.09 | · | · | · | ·
CCOC(=O)C1CCN(C2=C(NS(=O)(=O)c3ccc(Cl)cc3)C(=O)c3ccccc3C2=O)CC1 | 6* | -16.0 | i | i | i | -0.25 | 124.0* | 0.322* | 135.3%* | 182.5%*
Cc1cc(C)cc(NC(=O)CSc2nc3ccccc3nc2N2CCCCC2)c1 | 6* | -9.4 | i | i | i | 0.35 | 68.5* | 0.463 | 92.0%* | 86.0%*
O=C(Nc1cccc(Cl)c1)N1CCSc2cc(Cl)ccc21 | 9* | -17.2 | i | i | i | 0.06 | 119.0* | 0.451 | 111.3%* | 68.5%*
COC(=O)c1ccc(COc2ccccc2OC)o1 | i | -5.5 | i | i | i | 0.11 | · | · | · | ·
Cc1cc(C)nc(NC(=O)c2ccc(COc3ccccc3Cl)cc2)c1 | 8* | -6.2 | i | i | i | -0.2 | 103.0* | 0.447 | 106.0%* | 123.0%* | KCNQ1 APC inh=i
C[C@@]12C(=O)N(c3ccc(C(F)(F)F)cc3)C(=O)N1[C@@H]1c3ccccc3OC[C@@H]1[C@H]2c1ccccc1 | i | -9.0 | i | i | i | -0.39 | · | · | · | ·

Screening data deposited in PubChem by Johns Hopkins Ion Channel Center.
